In the RNAGym collection of RNA variant scans (doi:10.1126/science.aae0568):
Variants at the floor of the assay were thinned out.

B1: tRNA (parent)
chain: GUUCCGUUGGCGUAAUGGUAACGCGUCUCCCUCCUAAGGAGAAGACUGCGGGUUCGAGUCCCGUACGGAACG

Variants of: B1
Test: yeast fitness relative to wild type (ratio to wild type); higher = fitter; tRNA-Arg(CCU), competitive growth, 37 C, YPD
Outline: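 Variants of the tRNA-Arg(CCU) gene, chemically synthesised with a 3% per-site mutation rate at 69 sites, were placed at the native genomic locus in Saccharomyces cerevisiae. The pooled strains were competed in YPD at 37°C for 24 hours in six parallel replicates. Gene amplicons from the start population and from each end population were read by 100-nucleotide paired-end sequencing. Darwinian fitness relative to wild type came from changes in genotype frequencies; genotypes needed ≥ 100 starting reads, and estimates < 0.5 were set to 0.5.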

Row | Variant | yeast fitness
1 | GUUCCGUUGGCGUAAUGGUAACGCGUCUCCCUCCUCAGGAGAAGACUGCGGGUACGAGUCGCGUACGGAACG | 0.635
2 | GAUCCGUUGGCGUAAUGGUAAGGCGUCUCCCUCCUAAGGAGAAGACUGCGGGUUCGAGUCCCAUACGGAACG | 0.568
3 | GUUCCGUCGGCGUAAUGGUAACGCGUCUCCCUCCUAAGGAGAAGCCUGCGGGUUCAAGUCCCGUACGGAACG | 0.798
4 | GUUCCGGUGGCGUAAUGGUAACGCGUCUCCCUCCUAAGAAGAAGACUGCGGGUUCGAGUCCCGUACGGAACG | 0.874
5 | GUUCCGUUGGCGUAAUGGUAACGAGUCUCUCUCCUAAGGAGAAGACUGCGGGUUCGAGUCCCGGACGGAACG | ≤ 0.5
6 | GUUCCGUUGGCGUAAUGAUAACGCGUUCCCAUCCUAAGGAGAAGACUGCGGGUUGGAGUCACGUACGGAACG | 0.572
7 | GUUCUGUUGGCGUAAAGGUAACGCGUCUCCCUCAUAAGGAGAAGACUGCGGGUUCGAGUCCCAUACGGAACG | ≤ 0.5
8 | GUUCCGUUGGCGUAAUGGUAACGCGUCUCCGUCCUAUGGAGAAGACUGCGGGUUGGCGUCCCGUACGGAACG | 0.541
9 | GUUCCGUUGGCGUAAUGGUAACGCGUCUCCAUCCUAAGGAGAAGACUGCCGGUUCGAGUCCCGUACGGAGCG | ≤ 0.5
10 | GUUCCGUUGGCGUAAUGGUAACGCGUAUCCCUCCUAAGGAGAAGACUGCGGUUUAGAGUCCCGUACGGAACG | ≤ 0.5
11 | GUUCCGUUAGCGUAAUGGUAACGCGUCUCCCUCCUAAGGAGAAGACUGCGGGUUCGAGUGCCGUACAGAACG | ≤ 0.5
12 | GUUCCGUUGGCGUAAUGGUAACGCGCCUGCCUCCUAAGGAGAAGACUGUGGGUUCGAGUCCCGUACGGUACG | 0.588
13 | GUUCCGUUGGCGUAAUGGUAAUACGUCUCCCUCCUAAGGAGAAGAUUGCGGGUUCGAGUCCCGUACGGAACG | ≤ 0.5
14 | GUUCCGUUGGCGCAAUGGUAAUGCGUCUCCCUCCUAACGAGAAGACUGCGGGUUCGCGUCCCGUACGGAACG | 0.599
15 | GUACCGUUGGCGUAAUGGUAACGCGUCUCCCUCCUAAGGAGAAGACUACGGGUUCGAGUCCCGUACGGAACG | 0.844
16 | GUUCCGUUGGCGUAAUGGUAACGCGUCUCCAUCCUAAGGAGAAGACCGCGGGUUCGAGUCCCGUACAGAACG | 0.544
17 | GUUCGGUUGGCGUCAUGGUAACGCGUCUUCCUGCUAAGGAGAAGACUGCGGGUUCGAGUCCCGUCCGGAACG | ≤ 0.5
18 | GUUCGCUUGGCGUAAUGGUAACGCGUCUCGCUUCUAAGGAGAAGUCUGCGGGUUCGAGUCCCGUACGGAACG | ≤ 0.5
19 | GUACCGUUGGCAUAAUGGUAACGGGUCUUCCUCCUGAGGAGAAGACUGCGGGUUCGAGUCCCGUACGGAACG | ≤ 0.5

Row | Variant | yeast fitness
20 | GUUCCGUUGGCGUAAUGGUAACGCGUCUCCCUCCUAAGGAGAAGACUACGGAUUCGAGUCCCGUACCGAACG | 0.536
21 | GUUCCGUUGGCGUAAUAGUAACGCGUCUCCCUCCUGAGGAGAAAACCGCGGGUUCGAGUCCCGUACGGAUCG | ≤ 0.5
22 | GUUCCGUUGGCGUAAUGCUAACGCGUCUCCCUCCUAAGGAGAAGACUGCGGAUUCGAGUCCGGUACGGAACG | 0.55
23 | GUUCAGUUGGCGUGAUGGUAAGGCGUCUCCCUCCUAAGGAGAAGACUGCGGGUUCGAGUCCGGUACGGAACG | ≤ 0.5
24 | GUUCCGUUGGCGUAAUGGUAACGCGUCUCCCUCCUAAGGAGAAGACCGCGGGUUCGGGUCCCGUACGGUACG | 0.569
25 | GUUCCGUUGGCGUGGUGGUAACGCGUCUCCCUCCUAGGGAGAAGUCUGCGGGUUCGAGUCCCGUAUGGAACG | ≤ 0.5
26 | GUUCCGUUGGCGUAAUCGUAAGGCGUCUCUCUCCUAAGGACAAGAUUGCGGGUUCGAGUCCCGUUCGGAACG | ≤ 0.5
27 | GUUCGGUUCGCGUAAUGGUAACGCGUCUCGCUCCUAAGGAGAAGACUGCGGGUUCGAGUCCCGUAUGGAACG | ≤ 0.5
28 | GCUCCGUUGGCGUAAUGGUAAGGCGUCUCCCUCCUAAGGAGAAGACUGCGGGCUCGAGUCCCGUACGGAACG | 0.504
29 | GUUCCGUUGGCCUUAUGGUUACACGUCUCCCUCCUAAGGAGAAAACUGCGGGUUCGGGUCCCGUACGGAUCG | 0.575
30 | GGUCCGUUGGCGUAAUGGUAACGCGUCUCCCUCCUAAGGAGAAGACUGCAGGUUCGAGUCCCGUACGGAACG | 0.888
31 | GUUCCGUUGGCGUAAUGGUAGCGCGUCUUCCUCCUAAGGACAAGACUGCGGGUUUGAGUCCCGUACGCAACG | ≤ 0.5
32 | GUUCCGUUGGCGUAAUGGUAACGCGUCUCUCUCCCAAGGAGAAGACUGCGUGUUCGAGUCUCGUACGGAACG | ≤ 0.5
33 | GUUCCGUUGGCGUAAUGGUAACGCGUCUCCCUCCUAAGGAGGAGACUGCGGGUUCGAGUCCCGUACGAAACG | 0.728
34 | GAUCCGUUGGCGUAAUGGUAACGCGUCUAUCUCCUAAGGAGAAGAUUGCGGGUUCGACUCCCGUACGGAACG | ≤ 0.5
35 | GUUCCGUUGGCGUAAUGGUAACGCGUCUCCCUCCUAACGAGAAGACGGCGGGUUCGAGUCCCGUACGGAACG | 0.538
36 | GUUCCGUUGGCGUAAUGGUAACGCGUCUCUCUCCUAAGGAGAAGAUUGCGGGUUCGAGUACCGUACGGAACG | ≤ 0.5
37 | GUUCCGUUGGCGUAAUGGUAACGCGUCUCACUCCUAAGGUGAAGACUGCGGGUUCGAGUCCCGUACGGAACG | 0.819
38 | GUUCCAUUGGCGUAAUGGUGACGCGUCUCCCUCCUGAGGAGAAGACUGGGGGUUCGAGUCCAGUAUGGAACG | ≤ 0.5
